Article PMC8562596 (Biochemistry, 2016)
Values joined by “and” are separate entries in the source; they are usually repeats but may differ in a detail not shown here. Identical values can stand only once. Like-named read-outs stand apart in the source and are kept apart here. Marks after values point to notes of the source that are not given here. Non-standard residues stand in square brackets, D forms with d. Residues, ends and D or L forms follow the SMILES beside them. 2Nal = N[C@@H](Cc1ccc2ccccc2c1)C(=O)O

Key:
HeLa cells [1] = experiment: Apparent endosomal escape efficiency; assay type: cell-based; settings: for Apparent Endosomal Escape (γ, %): γ=(MFI^NF/MFI^Rho) of CPP over that of CPP 1 ×100%, 5 μM, 2 h
Procedure, shortened: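 HeLa cells were seeded at 1.5 × 10^5 per well and grown overnight, then given 5 μM peptide for 2 h at 37 °C in medium. Separate peptide preparations were labelled with pH-sensitive naphthofluorescein or with rhodamine B through a miniPEG linker. Cells were DPBS-washed, trypsinised, pelleted and resuspended in DPBS for flow cytometry. NF used 633-nm excitation (APC channel) and Rho used 561-nm excitation (PE channel). γ is the NF/Rho mean-fluorescence ratio normalised to the reference peptide.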

[2] = Calcein release from LUVs; settings: 20 μM peptide (Triton X-100 at 1%), over a 30-min period; Triton X-100 = 100%
Procedure, shortened: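 Large unilamellar vesicles with a lipid composition mimicking the late endosomal membrane were loaded with the small-molecule dye calcein. They were then exposed to the cyclic peptide, and release of calcein from the vesicles was followed.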

[3] = determined by fluorescence correlation spectroscopy; ref [42]; cited from earlier work
HeLa cells [4] = settings: Rho-labeled, relative to CPP 1 (100%), ref [40]; cited from earlier work
HeLa cells [5] = settings: NF-labeled, relative to CPP 1 (100%), ref [40]; cited from earlier work
HeLa cells [6] = settings: relative to CPP 1 (100%); ref [40]; cited from earlier work
HeLa cells [7] = experiment: Cytosolic entry of R9^NF in presence of unlabeled CPP, flow cytometry; assay type: cell-based; settings: 5 μM unlabeled CPP
Procedure, shortened: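 HeLa cells seeded at 1.5 × 10^5 per well, grown overnight, then exposed to naphthofluorescein-labeled R9 with or without 5 μM unlabeled cyclic CPP for 2 h in culture medium. Cells were washed twice with DPBS, detached with 0.25% trypsin, pelleted at 250G for 5 min, washed, resuspended in DPBS and read by flow cytometry for cytosolic NF fluorescence.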

HeLa cells [8] = experiment: Cellular uptake of FITC-labeled peptides, flow cytometry; assay type: cell-based; settings: 9 vs cFΦR4, 11 vs 6, 12 vs 7, 5 μM, 2 h
Procedure, shortened: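 Peptides carried an extra lysine on the Gln side chain, FITC-labelled at that lysine. HeLa cells were seeded at 1.5 × 10^5 per well, grown overnight and given 5 μM peptide for 2 h in culture medium. Cells were DPBS-washed twice, trypsin-detached, pelleted at 250G for 5 min, washed and resuspended in DPBS. Flow cytometry used 488-nm excitation and the FITC channel.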

HeLa cells [9] = experiment: Uptake of Rho-labeled CPPs under ATP depletion or at 4 °C, flow cytometry; assay type: cell-based
[10] = mouse, in vivo

N=C(N)NCCC[C@@H]1NC(=O)[C@H](CCCNC(=N)N)NC(=O)[C@H](CCCNC(=N)N)NC(=O)[C@H](Cc2ccc3ccccc3c2)NC(=O)[C@H](Cc2ccccc2)NC(=O)[C@H](CCC(N)=O)NC(=O)[C@H](CCCNC(=N)N)NC1=O [CPP 1, cyclo(FΦRRRRQ)] (cyclo(F[2Nal]RRRRQ))
Apparent Endosomal Escape (γ, %) (HeLa cells [1]): 100%

RRRRRRRRR [R9, nonaarginine]
Apparent Endosomal Escape (γ, %) (HeLa cells [1]): 40 ± 5% | Calcein dye release from LUVs [2]: 1% | Cytosolic Delivery Efficiency (%) [3]: 4.4%

Triton X-100
Calcein dye release from LUVs [2]: 100%

YGRKKRRQRRR [Tat]
Total Cellular Uptake (MFI^Rho, %) (HeLa cells [4]): 43 ± 3 ^b % | Cytosolic Entry (MFI^NF, %) (HeLa cells [5]): 9.9 ± 1.7 ^b % | Apparent Endosomal Escape (γ, %) (HeLa cells [6]): 23 ± 4 ^b % | Cytosolic Delivery Efficiency (%) [3]: 2.0% and 2.0 ^c %

cyclo(FfΦRrRrQ) [CPP 12]
Endosomal escape efficiency, fold relative to cFΦR4 (HeLa cells [1]): 4.0 fold | Apparent Endosomal Escape (γ, %) (HeLa cells [1]): 402 ± 48% | Effect on the cytosolic entry of R9^NF (HeLa cells [7]): minimal effect

cyclo(fΦRrRrQ) [CPP 9]
CPP activity (FITC uptake), fold more active than stereoisomer (HeLa cells [8]): 6 fold | Endosomal escape efficiency, fold relative to cFΦR4 (HeLa cells [1]): 2.0 fold | Apparent Endosomal Escape (γ, %) (HeLa cells [1]): 202 ± 20% | Decrease of total cellular uptake efficiency by energy depletion (HeLa cells [9]; ATP depletion with sodium azide and 2-deoxyglucose): ~ 80% | Reduction of cellular entry at 4 °C (HeLa cells [9]; incubation at 4 °C): ≥ 95% | oral bioavailability [10]: demonstrated oral bioavailability

penetratin
Calcein dye release from LUVs [2]: 23%
